Measured values: PMC10338367 (Heliyon, 2023)

Columns and labels:
[1] = test system: A172 human glioblastoma cells; assay: WST cell viability assay, A172; assay type: cell-based
Outline: (§1)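 Cells (MEM, 10% FBS, 37 °C, 5% CO₂) were seeded at 3 × 10³/well and pre-incubated 24 h. They were treated with test compound at 0.16, 0.8, 4, 20 or 100 μM for 24, 48 or 72 h, with DMSO as vehicle control. WST-1 was then added for 4 h at 37 °C and absorbance read at 516 nm (reference 600 nm). Viability was taken relative to untreated cells and IC50 read from dose-response curves at each time; ≥3 independent experiments.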

[2] = test system: LN229 human glioblastoma cells; assay: WST cell viability assay, LN229; assay type: cell-based
Outline: as §1

[3] = test system: normal human astrocytes (NHA); assay: WST cell viability assay, NHA; assay type: cell-based
Outline: as §1

A172 cells = assay: Flow cytometry analysis of cell cycle and apoptosis; assay type: cell-based, human; conditions: for G0-G1, percentage of cells / Sub G1, percentage of cells: A172, 4 μM
Outline: (§2)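 Cells from MD Anderson were grown in MEM with 10% FBS, penicillin-streptomycin and 1% glutamine at 37 °C, 5% CO₂. About 1 × 10⁶ cells per 10-cm plate were exposed to test compound (4 or 10 μM) for 0, 24, 48 or 72 h. Cells were spun down, PBS-washed, fixed overnight (12 h) in chilled 70% ethanol and PI-stained. Sub-G1, G0/G1, S and G2/M fractions were measured; mean ± S.D. of three experiments, untreated controls at each time.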

LN229 cells = assay: as above; assay type: cell-based, human; conditions: for G0-G1, percentage of cells: LN229, 4 μM
Outline: as §2

[4] = DPPH radical scavenging assay

Row | Compound | IC50 ([1]; A172, 72 h) [nM] | IC50 ([2]; LN229, 24 h) [nM] | IC50 ([2]; LN229, 48 h) [nM] | IC50 ([2]; LN229, 72 h) [nM] | IC50 ([3]; 48 h) [nM] | Percentage of antioxidant activity (DPPH) ([4]; 250 μM/mL) [%] | Percentage of antioxidant activity (DPPH) ([4]; 500 μM/mL) [%] | Percentage of antioxidant activity (DPPH) ([4]; 750 μM/mL) [%] | Percentage of antioxidant activity (DPPH) ([4]; 1000 μM/mL) [%] | further results
1 | CCCN(C)CCc1c[nH]c2ccccc12 [MPT, Methylprophyl tryptamine, reference compound] | 430 ± 90 | 448 ± 300 | 447 ± 10 | 440 ± 70 | 470 ± 40 | – | – | – | – | IC50 ([1]; A172, 48 h): 440 ± 130 nM; IC50 ([3]; 24 h): 490 ± 30 nM; IC50 ([3]; 72 h): 450 ± 40 nM
2 | COc1ccc(C(c2c(O)c3ccccc3oc2=O)c2c(O)c3ccccc3oc2=O)cc1 [HL, 3,3′-[(4-methoxyphenyl)methanediyl]bis(4-hydroxy-2Hchromen-2-one)] | 950 | 9550 | 1780 ± 50 | 850 ± 70 | 640 ± 60 | 10.37 ± 0.08 | 15.12 ± 0.03 | 19.41 ± 0.02 | 25.62 ± 0.07 | IC50 ([1]; Homo sapiens, A 172, 24 h, A172, 24 h): 2680 ± 190 nM; IC50 ([3]; Homo sapiens, Astrocyte, 24 h): 3210 ± 40 nM; IC50 ([3]; Homo sapiens, Astrocyte, 72 h): 220 ± 40 nM; cell cycle arrest, phase (A172 cells; A172): cell cycle arrest was caused at G0/G1 phase; G0-G1, percentage of cells (A172 cells; 24 h): 67.66%; Sub G1, percentage of cells (A172 cells; 48 h): 6.48%; G0-G1, percentage of cells (A172 cells; 72 h): 59.23%; Sub G1, percentage of cells (A172 cells; 72 h): 4.55%; cell cycle arrest, phase (LN229 cells; LN229): arrested at G0/G1 phase; G0-G1, percentage of cells (LN229 cells; 24 h): 70.33%; G0-G1, percentage of cells (LN229 cells; 48 h): 61.70%; G0-G1, percentage of cells (LN229 cells; 72 h): 41.11%
3 | O=C1O[C@H]([C@@H](O)CO)C(O)=C1O [Ascorbic acid, reference compound] | – | – | – | – | – | 74.08 ± 0.04 | 80.24 ± 0.01 | 85.79 ± 0.1 | 92.059 ± 0.08 | –
